Reference: ChEMBL document CHEMBL4196167, “Ansamycins with Antiproliferative and Antineuroinflammatory Activity from Moss-Soil-Derived Streptomyces cacaoi subsp. asoensis H2S5” (J Nat Prod, 2018)
One block for each compound: values may come before it. Active and inactive are the calls of the source. The rule behind the calls is not given here.

Legend:
[1] = tested on: PC-3; assay: Cytotoxicity against human PC3 cells after 72 hrs by sulforhodamine B assay; assay type: functional, cell-based; details: PC-3, 72 h
How it was run: (§1)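 SRB assay. Exponentially growing cells at 2.5 × 10^4 cells/mL attached, then given fresh medium with a range of concentrations for 72 h at 37 °C; four replicate wells; 0.1% DMSO negative control, doxorubicin reference. Fixed in cold 10% TCA 1 h at 4 °C, stained with 0.4% SRB, dye dissolved in 10 mM Tris, A560; viability relative to control; IC50 from dose–response curves.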

[2] = tested on: HepG2; assay: Cytotoxicity against human HepG2 cells after 72 hrs by sulforhodamine B assay; assay type: functional, cell-based; details: HepG2, 72 h; how it was run: as §1
[3] = tested on: BV-2; assay: Inhibition of LPS-induced nitric oxide production in mouse BV2 cells after 24 hrs by Griess assay; assay type: functional, cell-based; details: BV-2, 24 h
How it was run: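 BV-2 murine microglia in DMEM with 10% heat-inactivated FBS, seeded at 2 × 10^4/well and grown 24 h. Given compound at five concentrations with 1 μg/mL LPS (E. coli 0111:B4) for 24 h; quercetin reference. Supernatant nitrite measured by Griess reagents I and II at A540 against a sodium nitrite standard curve; IC50 as concentration halving NO.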

[4] = Cytotoxicity against LPS-induced mouse BV2 cells assessed as cell viability after 24 hrs by MTT assay; assay type: cell-based, BV-2; parameters: concentration or dose not given beside the values; details: read-out: Activity
How it was run: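 BV-2 cells seeded at 2 × 10^3 per 100 μL and grown 24 h, then given compound at various concentrations plus LPS for 24 h; DMSO alone as negative control. MTT (5 mg/mL stock, 10 μL) added for 4 h at 37 °C, lysed overnight in SDS/[…]/HCl buffer, absorbance 570 nm.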

[5] = tested on: HepG2; assay: Induction of apoptosis in human HepG2 cells assessed as chromatin condensation at 5 to 10 uM after 48 hrs by Hoechst 33342 staining based fluorescence microscopic analysis; assay type: functional, cell-based
How it was run: (§2)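 1 × 10^6 HepG2 cells on coverslips treated 48 h at 1.0, 5.0 or 10 μM; DMSO control. Fixed 30 min in 4% paraformaldehyde, Hoechst 33342 stained 10 min at room temperature in the dark, PBS-washed, nuclear morphology viewed by fluorescence microscopy.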

[6] = tested on: HepG2; assay: Induction of apoptosis in human HepG2 cells assessed as cell shrinkage at 5 to 10 uM after 48 hrs by Hoechst 33342 staining based fluorescence microscopic analysis; assay type: functional; how it was run: as §2
[7] = tested on: HepG2; assay: Induction of apoptosis in human HepG2 cells assessed as early apoptotic cells at 0.5 uM after 48 hrs by annexin-V-FITC/propidium iodide staining based flow cytometry (reference value: 0.33%); assay type: functional
[8] = tested on: HepG2; assay: Induction of apoptosis in human HepG2 cells assessed as late apoptotic cells at 0.5 uM after 48 hrs by annexin-V-FITC/propidium iodide staining based flow cytometry (reference value: 0.51%); assay type: functional
[9] = tested on: HepG2; assay: Induction of apoptosis in human HepG2 cells assessed as necrotic cells at 0.5 uM after 48 hrs by annexin-V-FITC/propidium iodide staining based flow cytometry (reference value: 1.82%); assay type: functional
[10] = tested on: HepG2; assay: Induction of apoptosis in human HepG2 cells assessed as early apoptotic cells at 1 uM after 48 hrs by annexin-V-FITC/propidium iodide staining based flow cytometry (reference value: 0.33%); assay type: functional
[11] = tested on: HepG2; assay: Induction of apoptosis in human HepG2 cells assessed as late apoptotic cells at 1 uM after 48 hrs by annexin-V-FITC/propidium iodide staining based flow cytometry (reference value: 0.51%); assay type: functional
[12] = tested on: HepG2; assay: Induction of apoptosis in human HepG2 cells assessed as necrotic cells at 1 uM after 48 hrs by annexin-V-FITC/propidium iodide staining based flow cytometry (reference value: 1.82%); assay type: functional
[13] = tested on: HepG2; assay: Induction of apoptosis in human HepG2 cells assessed as early apoptotic cells at 5 uM after 48 hrs by annexin-V-FITC/propidium iodide staining based flow cytometry (reference value: 0.33%); assay type: functional
[14] = tested on: HepG2; assay: Induction of apoptosis in human HepG2 cells assessed as late apoptotic cells at 5 uM after 48 hrs by annexin-V-FITC/propidium iodide staining based flow cytometry (reference value: 0.51%); assay type: functional
[15] = tested on: HepG2; assay: Induction of apoptosis in human HepG2 cells assessed as necrotic cells at 5 uM after 48 hrs by annexin-V-FITC/propidium iodide staining based flow cytometry (reference value: 1.82%); assay type: functional
[16] = tested on: HepG2; assay: Cell cycle arrest in human HepG2 cells assessed as accumulation at G1-phase at 0.5 uM after 24 hrs by propidium iodide staining based flow cytometry (reference value: 62.3%); assay type: functional
How it was run: (§3)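 HepG2 cells exposed 24 h to 0.5, 1.0 or 5.0 μM, with DMSO control; washed in cold PBS, fixed in ice-cold 95% ethanol at 4 °C for at least 2 h, then PI-stained 30 min at 37 °C. Cell-cycle phases read by flow cytometry on 10 000 cells per sample; three independent experiments.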

[17] = tested on: HepG2; assay: Cell cycle arrest in human HepG2 cells assessed as accumulation at S-phase at 0.5 uM after 24 hrs by propidium iodide staining based flow cytometry (reference value: 25.5%); assay type: functional; how it was run: as §3
[18] = tested on: HepG2; assay: Cell cycle arrest in human HepG2 cells assessed as accumulation at G2-phase at 0.5 uM after 24 hrs by propidium iodide staining based flow cytometry (reference value: 9.61%); assay type: functional; how it was run: as §3
[19] = tested on: HepG2; assay: Cell cycle arrest in human HepG2 cells assessed as accumulation at G1-phase at 1 uM after 24 hrs by propidium iodide staining based flow cytometry (reference value: 62.3%); assay type: functional; how it was run: as §3
[20] = tested on: HepG2; assay: Cell cycle arrest in human HepG2 cells assessed as accumulation at S-phase at 1 uM after 24 hrs by propidium iodide staining based flow cytometry (reference value: 25.5%); assay type: functional; how it was run: as §3
[21] = tested on: HepG2; assay: Cell cycle arrest in human HepG2 cells assessed as accumulation at G2-phase at 1 uM after 24 hrs by propidium iodide staining based flow cytometry (reference value: 9.61%); assay type: functional; how it was run: as §3
[22] = tested on: HepG2; assay: Cell cycle arrest in human HepG2 cells assessed as accumulation at G1-phase at 5 uM after 24 hrs by propidium iodide staining based flow cytometry (reference value: 62.3%); assay type: functional; how it was run: as §3
[23] = tested on: HepG2; assay: Cell cycle arrest in human HepG2 cells assessed as accumulation at S-phase at 5 uM after 24 hrs by propidium iodide staining based flow cytometry (reference value: 25.5%); assay type: functional; how it was run: as §3
[24] = tested on: HepG2; assay: Cell cycle arrest in human HepG2 cells assessed as accumulation at G2-phase at 5 uM after 24 hrs by propidium iodide staining based flow cytometry (reference value: 9.61%); assay type: functional; how it was run: as §3

SMILES: O=c1c(O)c(-c2ccc(O)c(O)c2)oc2cc(O)cc(O)c12 [QUERCETIN]
IC50 [3]: 2400 nM | viability at 24 h [4]: 99.2%

SMILES: CO[C@H]1/C=C/C=C/C=C/C[C@H](OC(=O)[C@@H](C)NC(=O)CC(C)C)[C@H](C)[C@@H](O)/C(C)=C\CCc2cc(O)cc(c2)NC(=O)C1
IC50 [1]: 4500 nM | IC50 [2]: 1000 nM | IC50 [3]: 1100 nM | viability at 24 h [4]: 92.7%

SMILES: CO[C@H]1/C=C/C=C/C=C/C[C@H](OC(=O)[C@@H](C)NC(=O)C(C)C)[C@H](C)[C@@H](O)/C(C)=C\CCc2cc(O)cc(c2)NC(=O)C1
IC50 [1]: 4400 nM | IC50 [2]: 400 nM | IC50 [3]: 2900 nM | viability at 24 h [4]: 85.4%

SMILES: COc1cccc2c1C(=O)c1c(O)c3c(c(O)c1C2=O)C[C@@](O)(C(=O)CO)C[C@@H]3O[C@H]1C[C@H](N)[C@H](O)[C@H](C)O1 [DOXORUBICIN]
IC50 [1]: 800 nM | IC50 [2]: 700 nM

SMILES: CC.CO[C@H]1/C=C/C=C/C=C/C[C@H](O)[C@H](C)[C@@H](OC(=O)[C@@H](C)NC(=O)CC(C)C)/C(C)=C\CCc2cc(O)cc(c2)NC(=O)C1
IC50 [1]: 11900 nM | IC50 [2]: 20500 nM | IC50 [3]: 8300 nM | viability at 24 h [4]: 83.1%

SMILES: CCCC(=O)N[C@H](C)C(=O)O[C@H]1C/C=C/C=C/C=C/[C@H](OC)CC(=O)Nc2cc(O)cc(c2)CC/C=C(/C)[C@H](O)[C@H]1C
IC50 [1]: 4500 nM | IC50 [2]: 3000 nM | IC50 [3]: 1700 nM | viability at 24 h [4]: 96%

Further compounds by falling IC50 [3], results first:

IC50 [3]: 480 nM
SMILES: CCC(C)C(=O)N[C@H](C)C(=O)O[C@H]1C/C=C/C=C/C=C/[C@H](OC)CC(=O)Nc2cc(O)cc(c2)CC/C=C(/C)[C@H](O)[C@H]1C (some centres undefined)
IC50 [1]: 2600 nM | IC50 [2]: 500 nM | viability at 24 h [4]: 76.3%

IC50 [3]: 300 nM
SMILES: CO[C@H]1/C=C/C=C/C=C/C[C@H](O)[C@H](C)[C@@H](OC(=O)[C@@H](C)NC(=O)C2CCCCC2)/C(C)=C\CCc2cc(O)cc(c2)NC(=O)C1
IC50 [1]: 10200 nM | IC50 [2]: 17600 nM | viability at 24 h [4]: 93.1%

IC50 [3]: 180 nM
SMILES: CO[C@H]1/C=C/C=C/C=C/C[C@H](OC(=O)[C@@H](C)NC(=O)CCC(C)C)[C@H](C)[C@@H](O)/C(C)=C\CCc2cc(O)cc(c2)NC(=O)C1
IC50 [1]: 4200 nM | IC50 [2]: 200 nM | viability at 24 h [4]: 82.5%

IC50 [3]: 90 nM
SMILES: CO[C@H]1/C=C/C=C/C=C/C[C@H](OC(=O)[C@@H](C)NC(=O)CCCC(C)C)[C@H](C)[C@@H](O)/C(C)=C\CCc2cc(O)cc(c2)NC(=O)C1
IC50 [1]: 2700 nM | IC50 [2]: 100 nM | Activity [5]: Active | Activity [6]: Active | Activity [7]: 5.11% | Activity [8]: 1.25% | Activity [9]: 1.98% | Activity [10]: 9.53% | Activity [11]: 1.66% | Activity [12]: 2.1% | Activity [13]: 17.63% | Activity [14]: 5.67% | Activity [15]: 3.66% | Activity [16]: 59.1% | Activity [17]: 24.7% | Activity [18]: 14.2% | Activity [19]: 37.1% | Activity [20]: 34.5% | Activity [21]: 12.4% | Activity [22]: 42.4% | Activity [23]: 38.6% | Activity [24]: 12.6% | viability at 24 h [4]: 83.8%

IC50 [3]: 30 nM
SMILES: CO[C@H]1/C=C/C=C/C=C/C[C@H](OC(=O)[C@@H](C)NC(=O)C2=CCCCC2)[C@H](C)[C@@H](O)/C(C)=C\CCc2cc(O)cc(c2)NC(=O)C1
IC50 [1]: 700 nM | IC50 [2]: 200 nM | viability at 24 h [4]: 94.3%

IC50 [3]: 20 nM
SMILES: CO[C@H]1/C=C/C=C/C=C/C[C@H](OC(=O)[C@@H](C)NC(=O)C2CCCCC2)[C@H](C)[C@@H](O)/C(C)=C\CCc2cc(O)cc(c2)NC(=O)C1 [TRIENOMYCIN A]
IC50 [1]: 400 nM | IC50 [2]: 200 nM | viability at 24 h [4]: 95.2%
